Measurements taken from ChEMBL document CHEMBL1128434, “Gonadotropin-releasing hormone antagonists: novel members of the azaline B family” (1995).
Each block holds one molecule with its values, some of them ahead of it. Activity calls are given as the source filed them. No cut-off for these calls is given here.

Tests used:
[1] = biological target: T1, Gonadotropin-releasing hormone receptor (Rattus norvegicus) (UniProt P30969); assay: In vitro potency to inhibit GnRH-mediated LH secretion by cultured pituitary cells relative to [Ac-delta-Pro1,DFpa2,DTrp36]GnRH.; format: functional, cell-based; conditions: Pituitary gland cell
T1 sequence (whole entry): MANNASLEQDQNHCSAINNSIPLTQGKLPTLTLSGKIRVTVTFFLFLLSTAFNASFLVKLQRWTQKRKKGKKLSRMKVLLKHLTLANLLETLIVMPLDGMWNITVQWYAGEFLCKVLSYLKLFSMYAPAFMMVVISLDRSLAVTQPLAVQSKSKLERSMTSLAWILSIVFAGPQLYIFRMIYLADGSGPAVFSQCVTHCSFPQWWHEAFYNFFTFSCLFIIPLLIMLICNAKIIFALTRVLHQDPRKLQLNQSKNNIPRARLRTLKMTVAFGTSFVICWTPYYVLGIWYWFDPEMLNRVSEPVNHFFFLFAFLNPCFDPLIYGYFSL
How it was run: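 Dispersed rat pituitary cells in culture; antagonist inhibition of GnRH-stimulated LH secretion. Potency expressed relative to standard antagonist [Ac-Δ3Pro1,D4FPhe2,DTrp3,6]GnRH taken as 1.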

[2] = biological target: T1, Gonadotropin-releasing hormone receptor (Rattus norvegicus); assay: Duration of action, measured using castrated male rat assay to inhibit luteinizing hormone release.; fully active at 24 hr but not at 48 hr; format: functional
Rattus norvegicus [3] = species on record: Rattus norvegicus; assay: Effect in the anti ovulatory assay (AOA) in rats expressed as no. of rats ovulating/No of rats treated at 1.0 mg; 4/15; format: functional
Rattus norvegicus [4] = species on record: Rattus norvegicus; assay: Effect in the anti ovulatory assay (AOA) in rats expressed as no. of rats ovulating/No of rats treated at 0.5 mg; 8/8; format: functional
Rattus norvegicus [5] = species on record: Rattus norvegicus; assay: Effect in the anti ovulatory assay (AOA) in rats expressed as no. of rats ovulating/No of rats treated at 2.5 mg; 0/2; format: functional
Rattus norvegicus [6] = species on record: Rattus norvegicus; assay: Effect in the anti ovulatory assay (AOA) in rats expressed as no. of rats ovulating/No of rats treated at 2.5 mg; 2/7; format: functional
Rattus norvegicus [7] = species on record: Rattus norvegicus; assay: Effect in the anti ovulatory assay (AOA) in rats expressed as no. of rats ovulating/No of rats treated at 250 mg; 4/4; format: functional
Rattus norvegicus [8] = species on record: Rattus norvegicus; assay: Effect in the anti ovulatory assay (AOA) in rats expressed as no. of rats ovulating/No of rats treated at 1.0 mg; 5/8; format: functional
Rattus norvegicus [9] = species on record: Rattus norvegicus; assay: Effect in the anti ovulatory assay (AOA) in rats expressed as no. of rats ovulating/No of rats treated at 0.5 mg; 3/4; format: functional
Rattus norvegicus [10] = species on record: Rattus norvegicus; assay: Duration of action measured using castrated male rat assay to inhibit luteinizing hormone release.; fully active at 48 hr but not at 72 hr; format: functional
Rattus norvegicus [11] = species on record: Rattus norvegicus; assay: Duration of action measured using castrated male rat assay to inhibit luteinizing hormone release.; In active at 24 hr; format: functional, organism-based
Rattus norvegicus [12] = species on record: Rattus norvegicus; assay: Effect in the anti ovulatory assay (AOA) in rats expressed as no. of rats ovulating/No of rats treated at 2.5 mg; 3/3; format: functional
Rattus norvegicus [13] = species on record: Rattus norvegicus; assay: Effect in the anti ovulatory assay (AOA) in rats expressed as no. of rats ovulating/No of rats treated at 0.5 mg; 4/4; format: functional
Rattus norvegicus [14] = species on record: Rattus norvegicus; assay: Effect in the anti ovulatory assay (AOA) in rats expressed as no. of rats ovulating/No of rats treated at 1.0 mg; 11/15; format: functional
Rattus norvegicus [15] = species on record: Rattus norvegicus; assay: Effect in the anti ovulatory assay (AOA) in rats expressed as no. of rats ovulating/No of rats treated at 1.0 mg; 9/12; format: functional
Rattus norvegicus [16] = species on record: Rattus norvegicus; assay: Effect in the anti ovulatory assay (AOA) in rats expressed as no. of rats ovulating/No of rats treated at 1.0 mg; 1/8; format: functional

SMILES: CC(=O)N[C@H](Cc1ccc2ccccc2c1)C(=O)N[C@H](Cc1ccc(Cl)cc1)C(=O)N[C@H](Cc1cccnc1)C(=O)N[C@@H](CO)C(=O)N(C)[C@@H](Cc1ccc(O)cc1)C(=O)N[C@H](Cc1ccc(Nc2n[nH]c(N)n2)cc1)C(=O)N[C@@H](CC(C)C)C(=O)N[C@@H](CCCCNC(C)C)C(=O)N1CCC[C@H]1C(=O)N[C@H](C)N
- No. of rats ovulated (Rattus norvegicus [6]): 2

SMILES: CC(=O)N[C@H](Cc1ccc2ccccc2c1)C(=O)N[C@H](Cc1ccc(Cl)cc1)C(=O)N[C@H](Cc1cccnc1)C(=O)N[C@@H](CO)C(=O)N[C@@H](Cc1ccc(NC(=O)Nc2cccc(Cl)c2)cc1)C(=O)N[C@H](Cc1ccc(NC(=O)Nc2cccc(Cl)c2)cc1)C(=O)N[C@@H](CC(C)C)C(=O)N[C@@H](CCCCNC(C)C)C(=O)N1CCC[C@H]1C(=O)N[C@H](C)N
- No. of rats ovulated (Rattus norvegicus [7]): 4

SMILES: CC(=O)NCCCC[C@H](NC(=O)[C@H](CO)NC(=O)[C@@H](Cc1cccnc1)NC(=O)[C@@H](Cc1ccc(Cl)cc1)NC(=O)[C@@H](Cc1ccc2ccccc2c1)NC(C)=O)C(=O)N[C@H](CCCCNC(C)=O)C(=O)N[C@@H](CC(C)C)C(=O)N[C@@H](CCCCNC(C)C)C(=O)N1CCC[C@H]1C(=O)N[C@H](C)N
- Duration of action (Rattus norvegicus [11]): inactive
- Relative potency [1]: 0.36
- No. of rats ovulated (Rattus norvegicus [12]): 3

SMILES: CC(=O)N[C@H](Cc1ccc2ccccc2n1)C(=O)N[C@H](Cc1ccc(Cl)cc1)C(=O)N[C@H](Cc1cccnc1)C(=O)N[C@@H](CO)C(=O)N[C@@H](Cc1ccc(Nc2n[nH]c(N)n2)cc1)C(=O)N[C@H](Cc1ccc(Nc2n[nH]c(N)n2)cc1)C(=O)N[C@@H](CC(C)C)C(=O)N[C@@H](CCCCNC(C)C)C(=O)N1CCC[C@H]1C(=O)N[C@H](C)N
- No. of rats ovulated (Rattus norvegicus [15]): 9

Continued, in another order:

- Relative potency [1]: 0.47
- Duration of action [2]: 24 h
SMILES: CC(=O)N[C@@H](Cc1c[nH]cn1)C(=O)Nc1ccc(C[C@H](NC(=O)[C@H](CO)NC(=O)[C@@H](Cc2cccnc2)NC(=O)[C@@H](Cc2ccc(Cl)cc2)NC(=O)[C@@H](Cc2ccc3ccccc3c2)NC(C)=O)C(=O)N[C@H](Cc2ccc(NC(=O)[C@@H](Cc3c[nH]cn3)NC(C)=O)cc2)C(=O)N[C@@H](CC(C)C)C(=O)N[C@@H](CCCCNC(C)C)C(=O)N2CCC[C@H]2C(=O)N[C@H](C)N)cc1
- No. of rats ovulated (Rattus norvegicus [3]): 4
- No. of rats ovulated (Rattus norvegicus [4]): 8
- No. of rats ovulated (Rattus norvegicus [5]): 0

- Relative potency [1]: 1.1
SMILES: CC(=O)N[C@H](Cc1ccc2ccccc2c1)C(=O)N[C@H](Cc1ccc(Cl)cc1)C(=O)N[C@H](Cc1cccnc1)C(=O)N[C@@H](CO)C(=O)N[C@@H](Cc1ccc(NC(=O)CNc2n[nH]c(N)n2)cc1)C(=O)N[C@H](Cc1ccc(NC(=O)CNc2n[nH]c(N)n2)cc1)C(=O)N[C@@H](CC(C)C)C(=O)N[C@@H](CCCCNC(C)C)C(=O)N1CCC[C@H]1C(=O)N[C@H](C)N
- No. of rats ovulated (Rattus norvegicus [8]): 5
- No. of rats ovulated (Rattus norvegicus [9]): 3
- Duration of action (Rattus norvegicus [10]): 48 h

- Relative potency [1]: 0.65
SMILES: CC(=O)N[C@H](Cc1ccc2ccccc2c1)C(=O)N[C@H](Cc1ccc(Cl)cc1)C(=O)N[C@H](Cc1cccnc1)C(=O)N[C@@H](CO)C(=O)N[C@@H](Cc1ccc(NC(=O)c2n[nH]c(N)n2)cc1)C(=O)N[C@H](Cc1ccc(NC(=O)c2n[nH]c(N)n2)cc1)C(=O)N[C@@H](CC(C)C)C(=O)N[C@@H](CCCCNC(C)C)C(=O)N1CCC[C@H]1C(=O)N[C@H](C)N
- No. of rats ovulated (Rattus norvegicus [13]): 4
- No. of rats ovulated (Rattus norvegicus [14]): 11

- Relative potency [1]: 0.4
SMILES: CC(=O)N[C@H](Cc1ccc2ccccc2c1)C(=O)N[C@H](Cc1ccc(Cl)cc1)C(=O)N[C@H](Cc1cccnc1)C(=O)N[C@@H](CO)C(=O)N[C@@H](Cc1ccc(NC(=O)[C@@H](C)Nc2n[nH]c(N)n2)cc1)C(=O)N[C@H](Cc1ccc(NC(=O)[C@H](C)Nc2n[nH]c(N)n2)cc1)C(=O)N[C@@H](CC(C)C)C(=O)N[C@@H](CCCCNC(C)C)C(=O)N1CCC[C@H]1C(=O)N[C@H](C)N
- No. of rats ovulated (Rattus norvegicus [13]): 4
- No. of rats ovulated (Rattus norvegicus [16]): 1
